ChEMBL document CHEMBL4038305, “Benzoxaborole Antimalarial Agents. Part 5. Lead Optimization of Novel Amide Pyrazinyloxy Benzoxaboroles and Identification of a Preclinical Candidate” (J Med Chem, 2017)

What follows are molecules tested on Plasmodium berghei (assay: Antimalarial activity against Plasmodium berghei infected in Swiss Webster mouse assessed as mouse survival rate administered once daily via oral gavage for 4 consecutive days beginning 1 hr after infection measured on day 4 post infection). Details: not given.
Assay type: functional
Procedure, shortened: (§1)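 Mice given an intraperitoneal injection of P. berghei-infected erythrocytes taken from a previously infected animal. Oral dosing once daily for 4 consecutive days, starting 1 h after infection. Vehicle: polyethylene glycol 300/propylene glycol/water (weight ratio 55/25/20). Percent survival recorded daily from day 4 to day 20. Chloroquine 30 mg/kg and vehicle-only groups served as controls.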
`CCCC1(O)CN(C(=O)c2cnc(Oc3ccc4c(c3C)B(O)OC4)cn2)C1` gave an ED90 of 3.3 mg/kg.

What follows are molecules tested on Plasmodium falciparum (assay: Antimalarial activity against chloroquine-resistant Plasmodium falciparum W2 infected in human erythrocytes after 48 hrs by YOYO-1 dye based flow cytometric analysis). Details: W2, 48 h.
Assay type: functional, cell-based
Procedure, shortened: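 P. falciparum W2 cultures were exposed to the compound for 48 h, with artemisinin and chloroquine as reference controls. IC50 was taken from two independent replicates.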
`CCCC1(O)CN(C(=O)c2cnc(Oc3ccc4c(c3C)B(O)OC4)cn2)C1` was tested, and the IC50 was 15.9 nM.

The molecules below were run on Plasmodium berghei (assay: Antimalarial activity against Plasmodium berghei infected in Swiss Webster mouse assessed as mouse survival rate at 11 mg/kg administered once daily via oral gavage for 4 consecutive days beginning 1 hr after infection measured on day 7 post infection relative to control). Details: not given.
Assay type: functional
Procedure, shortened: (§2)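 P. berghei-infected erythrocytes taken from a previously infected mouse were injected intraperitoneally. Oral dosing, once daily for 4 consecutive days, began 1 h after infection, in polyethylene glycol 300/propylene glycol/water (55/25/20 by weight). Chloroquine at 30 mg/kg was the positive control, with a vehicle-only group. Percent survival was recorded daily from day 4 to day 20.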
`CCCC1(O)CN(C(=O)c2cnc(Oc3ccc4c(c3C)B(O)OC4)cn2)C1` was tested, and the survival at 11 mg/kg was 80%.

Each molecule was assayed on Plasmodium berghei (assay: Antimalarial activity against Plasmodium berghei infected in Swiss Webster mouse assessed as mouse survival rate at 1.2 mg/kg administered once daily via oral gavage for 4 consecutive days beginning 1 hr after infection measured on day 6 post infection relative to control). Details: not given.
Assay type: functional
Procedure, shortened: as §1
With `CCCC1(O)CN(C(=O)c2cnc(Oc3ccc4c(c3C)B(O)OC4)cn2)C1` the survival at 1.2 mg/kg was 100%.

Each molecule was assayed on Plasmodium berghei (assay: Antimalarial activity against Plasmodium berghei infected in Swiss Webster mouse assessed as mouse survival rate at 100 mg/kg administered once daily via oral gavage for 4 consecutive days beginning 1 hr after infection measured on day 8 post infection relative to control). Details: not given.
Assay type: functional
Procedure, shortened: as §1
With `CCCC1(O)CN(C(=O)c2cnc(Oc3ccc4c(c3C)B(O)OC4)cn2)C1` the survival at 100 mg/kg was 100%.

These molecules were tested on Plasmodium berghei (assay: Antimalarial activity against Plasmodium berghei infected in Swiss Webster mouse assessed as mouse survival rate at 0.1 mg/kg administered once daily via oral gavage for 4 consecutive days beginning 1 hr after infection measured on day 7 post infection relative to control). Details: not given.
Assay type: functional
Procedure, shortened: as §1
`CCCC1(O)CN(C(=O)c2cnc(Oc3ccc4c(c3C)B(O)OC4)cn2)C1` gave a survival at 0.1 mg/kg of 0%.

Each molecule was assayed on Plasmodium berghei (assay: Antimalarial activity against Plasmodium berghei infected in Swiss Webster mouse assessed as mouse survival rate at 100 mg/kg administered once daily via oral gavage for 4 consecutive days beginning 1 hr after infection measured on day 9 post infection relative to control). Details: not given.
Assay type: functional
Procedure, shortened: as §1
With `CCCC1(O)CN(C(=O)c2cnc(Oc3ccc4c(c3C)B(O)OC4)cn2)C1` the survival at 100 mg/kg was 100%.

These molecules were tested on Plasmodium berghei (assay: Antimalarial activity against Plasmodium berghei infected in Swiss Webster mouse assessed as mouse survival rate at 0.4 mg/kg administered once daily via oral gavage for 4 consecutive days beginning 1 hr after infection measured on day 6 post infection relative to control). Details: not given.
Assay type: functional
Procedure, shortened: as §1
Work on `CCCC1(O)CN(C(=O)c2cnc(Oc3ccc4c(c3C)B(O)OC4)cn2)C1` yielded a survival at 0.4 mg/kg of 100%.

What follows are molecules tested on Plasmodium berghei (assay: Antimalarial activity against Plasmodium berghei infected in Swiss Webster mouse assessed as mouse survival rate at 100 mg/kg administered once daily via oral gavage for 4 consecutive days beginning 1 hr after infection measured on day 5 post infection relative to control). Details: not given.
Assay type: functional
Procedure, shortened: as §1
`CCCC1(O)CN(C(=O)c2cnc(Oc3ccc4c(c3C)B(O)OC4)cn2)C1` gave a survival at 100 mg/kg of 100%.

The molecules below were run on Plasmodium berghei (assay: Antimalarial activity against Plasmodium berghei infected in Swiss Webster mouse assessed as mouse survival rate at 0.4 mg/kg administered once daily via oral gavage for 4 consecutive days beginning 1 hr after infection measured on day 4 post infection relative to control). Details: not given.
Assay type: functional
Procedure, shortened: as §1
Molecule `CCCC1(O)CN(C(=O)c2cnc(Oc3ccc4c(c3C)B(O)OC4)cn2)C1` has a survival at 0.4 mg/kg of 100%.

The molecules below were run on Plasmodium berghei (assay: Antimalarial activity against Plasmodium berghei infected in Swiss Webster mouse assessed as mouse survival rate at 33 mg/kg administered once daily via oral gavage for 4 consecutive days beginning 1 hr after infection measured on day 8 post infection relative to control). Details: not given.
Assay type: functional
Procedure, shortened: as §2
Work on `CCCC1(O)CN(C(=O)c2cnc(Oc3ccc4c(c3C)B(O)OC4)cn2)C1` yielded a survival at 33 mg/kg of 100%.

Each molecule was assayed on Plasmodium berghei (assay: Antimalarial activity against Plasmodium berghei infected in Swiss Webster mouse assessed as mouse survival rate at 100 mg/kg administered once daily via oral gavage for 4 consecutive days beginning 1 hr after infection measured on day 14 post infection relative to control). Details: not given.
Assay type: functional
Procedure, shortened: as §1
Molecule `CCCC1(O)CN(C(=O)c2cnc(Oc3ccc4c(c3C)B(O)OC4)cn2)C1` has a survival at 100 mg/kg of 80%.

These molecules were tested on Plasmodium berghei (assay: Antimalarial activity against Plasmodium berghei infected in Swiss Webster mouse assessed as mouse survival rate at 3.7 mg/kg administered once daily via oral gavage for 4 consecutive days beginning 1 hr after infection measured on day 6 post infection relative to control). Details: not given.
Assay type: functional
Procedure, shortened: as §2
`CCCC1(O)CN(C(=O)c2cnc(Oc3ccc4c(c3C)B(O)OC4)cn2)C1` gave a survival at 3.7 mg/kg of 100%.

Each molecule was assayed on Plasmodium falciparum (assay: Antimalarial activity against chloroquine-sensitive Plasmodium falciparum 3D7 infected in human erythrocytes assessed as reduction in [3H]-hypoxanthine incorporation preincubated for 24 hrs followed by [3H]-hypoxanthine addition measured after 24 hrs by scintillation counting method). Details: not given.
Assay type: functional, cell-based
Procedure, shortened: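 P. falciparum 3D7 cultures were exposed to the compound for 48 h, with atovaquone as the reference control. IC50 was taken from three replicates.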
For `CCCC1(O)CN(C(=O)c2cnc(Oc3ccc4c(c3C)B(O)OC4)cn2)C1`, the IC50 was 54 nM.

Each molecule was assayed on Plasmodium berghei (assay: Antimalarial activity against Plasmodium berghei infected in Swiss Webster mouse assessed as mouse survival rate at 100 mg/kg administered once daily via oral gavage for 4 consecutive days beginning 1 hr after infection measured on day 6 post infection relative to control). Details: not given.
Assay type: functional
Procedure, shortened: as §1
Molecule `CCCC1(O)CN(C(=O)c2cnc(Oc3ccc4c(c3C)B(O)OC4)cn2)C1` has a survival at 100 mg/kg of 100%.

What follows are molecules tested on Plasmodium berghei (assay: Antimalarial activity against Plasmodium berghei infected in Swiss Webster mouse assessed as mouse survival rate at 0.1 mg/kg administered once daily via oral gavage for 4 consecutive days beginning 1 hr after infection measured on day 4 post infection relative to control). Details: not given.
Assay type: functional
Procedure, shortened: as §1
With `CCCC1(O)CN(C(=O)c2cnc(Oc3ccc4c(c3C)B(O)OC4)cn2)C1` the survival at 0.1 mg/kg was 100%.

These molecules were tested on Plasmodium berghei (assay: Antimalarial activity against Plasmodium berghei infected in Swiss Webster mouse assessed as mouse survival rate at 11 mg/kg administered once daily via oral gavage for 4 consecutive days beginning 1 hr after infection measured on day 4 post infection relative to control). Details: not given.
Assay type: functional
Procedure, shortened: as §2
Molecule `CCCC1(O)CN(C(=O)c2cnc(Oc3ccc4c(c3C)B(O)OC4)cn2)C1` has a survival at 11 mg/kg of 100%.

What follows are molecules tested on Plasmodium berghei (assay: Antimalarial activity against Plasmodium berghei infected in Swiss Webster mouse assessed as mouse survival rate at 0.4 mg/kg administered once daily via oral gavage for 4 consecutive days beginning 1 hr after infection measured on day 7 post infection relative to control). Details: not given.
Assay type: functional
Procedure, shortened: as §1
In the case of `CCCC1(O)CN(C(=O)c2cnc(Oc3ccc4c(c3C)B(O)OC4)cn2)C1`, the survival at 0.4 mg/kg is reported as 0%.

These molecules were tested on Plasmodium berghei (assay: Antimalarial activity against Plasmodium berghei infected in Swiss Webster mouse assessed as mouse survival rate at 0.4 mg/kg administered once daily via oral gavage for 4 consecutive days beginning 1 hr after infection measured on day 5 post infection relative to control). Details: not given.
Assay type: functional
Procedure, shortened: as §1
Work on `CCCC1(O)CN(C(=O)c2cnc(Oc3ccc4c(c3C)B(O)OC4)cn2)C1` yielded a survival at 0.4 mg/kg of 100%.

These molecules were tested on Plasmodium berghei (assay: Antimalarial activity against Plasmodium berghei infected in Swiss Webster mouse assessed as mouse survival rate at 33 mg/kg administered once daily via oral gavage for 4 consecutive days beginning 1 hr after infection measured on day 11 post infection relative to control). Details: not given.
Assay type: functional
Procedure, shortened: as §2
Molecule `CCCC1(O)CN(C(=O)c2cnc(Oc3ccc4c(c3C)B(O)OC4)cn2)C1` has a survival at 33 mg/kg of 100%.

The molecules below were run on Plasmodium berghei (assay: Antimalarial activity against Plasmodium berghei infected in Swiss Webster mouse assessed as mouse survival rate at 11 mg/kg administered once daily via oral gavage for 4 consecutive days beginning 1 hr after infection measured on day 5 post infection relative to control). Details: not given.
Assay type: functional
Procedure, shortened: as §2
In the case of `CCCC1(O)CN(C(=O)c2cnc(Oc3ccc4c(c3C)B(O)OC4)cn2)C1`, the survival at 11 mg/kg is reported as 100%.

These molecules were tested on Plasmodium berghei (assay: Antimalarial activity against Plasmodium berghei infected in Swiss Webster mouse assessed as mouse survival rate at 100 mg/kg administered once daily via oral gavage for 4 consecutive days beginning 1 hr after infection measured on day 10 post infection relative to control). Details: not given.
Assay type: functional
Procedure, shortened: as §1
`CCCC1(O)CN(C(=O)c2cnc(Oc3ccc4c(c3C)B(O)OC4)cn2)C1` gave a survival at 100 mg/kg of 100%.

These molecules were tested on Plasmodium berghei (assay: Antimalarial activity against Plasmodium berghei infected in Swiss Webster mouse assessed as mouse survival rate at 1.2 mg/kg administered once daily via oral gavage for 4 consecutive days beginning 1 hr after infection measured on day 4 post infection relative to control). Details: not given.
Assay type: functional
Procedure, shortened: as §1
With `CCCC1(O)CN(C(=O)c2cnc(Oc3ccc4c(c3C)B(O)OC4)cn2)C1` the survival at 1.2 mg/kg was 100%.

Each molecule was assayed on Plasmodium berghei (assay: Antimalarial activity against Plasmodium berghei infected in Swiss Webster mouse assessed as mouse survival rate at 3.7 mg/kg administered once daily via oral gavage for 4 consecutive days beginning 1 hr after infection measured on day 7 post infection relative to control). Details: not given.
Assay type: functional
Procedure, shortened: as §2
Work on `CCCC1(O)CN(C(=O)c2cnc(Oc3ccc4c(c3C)B(O)OC4)cn2)C1` yielded a survival at 3.7 mg/kg of 0%.

These molecules were tested on Plasmodium berghei (assay: Antimalarial activity against Plasmodium berghei infected in Swiss Webster mouse assessed as mouse survival rate at 0.1 mg/kg administered once daily via oral gavage for 4 consecutive days beginning 1 hr after infection measured on day 5 post infection relative to control). Details: not given.
Assay type: functional
Procedure, shortened: as §1
`CCCC1(O)CN(C(=O)c2cnc(Oc3ccc4c(c3C)B(O)OC4)cn2)C1` was tested, and the survival at 0.1 mg/kg was 100%.

These molecules were tested on Plasmodium berghei (assay: Antimalarial activity against Plasmodium berghei infected in Swiss Webster mouse assessed as mouse survival rate at 3.7 mg/kg administered once daily via oral gavage for 4 consecutive days beginning 1 hr after infection measured on day 5 post infection relative to control). Details: not given.
Assay type: functional
Procedure, shortened: as §2
In the case of `CCCC1(O)CN(C(=O)c2cnc(Oc3ccc4c(c3C)B(O)OC4)cn2)C1`, the survival at 3.7 mg/kg is reported as 100%.

Each molecule was assayed on Plasmodium berghei (assay: Antimalarial activity against Plasmodium berghei infected in Swiss Webster mouse assessed as mouse survival rate at 33 mg/kg administered once daily via oral gavage for 4 consecutive days beginning 1 hr after infection measured on day 4 post infection relative to control). Details: not given.
Assay type: functional
Procedure, shortened: as §2
`CCCC1(O)CN(C(=O)c2cnc(Oc3ccc4c(c3C)B(O)OC4)cn2)C1` showed a survival at 33 mg/kg of 100%.
